Measurements published in ChEMBL document CHEMBL4706701, “Synthesis and biological activity of selenopsammaplin A and its analogues as antitumor agents with DOT1L inhibitory activity” (Bioorg Med Chem, 2021).
The source made the active and inactive calls. The rule behind the calls is not given here.

Key:
[1] = molecular target: Histone-lysine N-methyltransferase, H3 lysine-79 specific (Homo sapiens) (UniProt Q8TEK3); experiment: Inhibition of DOT1L in human MDA-MB-231 cells assessed as down regulation of H3K79me2 expression at 200 nM by Western blot analysis; format: cell-based
Sequence of Histone-lysine N-methyltransferase, H3 lysine-79 specific (Homo sapiens) (Q8TEK3 whole entry, looked up, the tested form may be a part): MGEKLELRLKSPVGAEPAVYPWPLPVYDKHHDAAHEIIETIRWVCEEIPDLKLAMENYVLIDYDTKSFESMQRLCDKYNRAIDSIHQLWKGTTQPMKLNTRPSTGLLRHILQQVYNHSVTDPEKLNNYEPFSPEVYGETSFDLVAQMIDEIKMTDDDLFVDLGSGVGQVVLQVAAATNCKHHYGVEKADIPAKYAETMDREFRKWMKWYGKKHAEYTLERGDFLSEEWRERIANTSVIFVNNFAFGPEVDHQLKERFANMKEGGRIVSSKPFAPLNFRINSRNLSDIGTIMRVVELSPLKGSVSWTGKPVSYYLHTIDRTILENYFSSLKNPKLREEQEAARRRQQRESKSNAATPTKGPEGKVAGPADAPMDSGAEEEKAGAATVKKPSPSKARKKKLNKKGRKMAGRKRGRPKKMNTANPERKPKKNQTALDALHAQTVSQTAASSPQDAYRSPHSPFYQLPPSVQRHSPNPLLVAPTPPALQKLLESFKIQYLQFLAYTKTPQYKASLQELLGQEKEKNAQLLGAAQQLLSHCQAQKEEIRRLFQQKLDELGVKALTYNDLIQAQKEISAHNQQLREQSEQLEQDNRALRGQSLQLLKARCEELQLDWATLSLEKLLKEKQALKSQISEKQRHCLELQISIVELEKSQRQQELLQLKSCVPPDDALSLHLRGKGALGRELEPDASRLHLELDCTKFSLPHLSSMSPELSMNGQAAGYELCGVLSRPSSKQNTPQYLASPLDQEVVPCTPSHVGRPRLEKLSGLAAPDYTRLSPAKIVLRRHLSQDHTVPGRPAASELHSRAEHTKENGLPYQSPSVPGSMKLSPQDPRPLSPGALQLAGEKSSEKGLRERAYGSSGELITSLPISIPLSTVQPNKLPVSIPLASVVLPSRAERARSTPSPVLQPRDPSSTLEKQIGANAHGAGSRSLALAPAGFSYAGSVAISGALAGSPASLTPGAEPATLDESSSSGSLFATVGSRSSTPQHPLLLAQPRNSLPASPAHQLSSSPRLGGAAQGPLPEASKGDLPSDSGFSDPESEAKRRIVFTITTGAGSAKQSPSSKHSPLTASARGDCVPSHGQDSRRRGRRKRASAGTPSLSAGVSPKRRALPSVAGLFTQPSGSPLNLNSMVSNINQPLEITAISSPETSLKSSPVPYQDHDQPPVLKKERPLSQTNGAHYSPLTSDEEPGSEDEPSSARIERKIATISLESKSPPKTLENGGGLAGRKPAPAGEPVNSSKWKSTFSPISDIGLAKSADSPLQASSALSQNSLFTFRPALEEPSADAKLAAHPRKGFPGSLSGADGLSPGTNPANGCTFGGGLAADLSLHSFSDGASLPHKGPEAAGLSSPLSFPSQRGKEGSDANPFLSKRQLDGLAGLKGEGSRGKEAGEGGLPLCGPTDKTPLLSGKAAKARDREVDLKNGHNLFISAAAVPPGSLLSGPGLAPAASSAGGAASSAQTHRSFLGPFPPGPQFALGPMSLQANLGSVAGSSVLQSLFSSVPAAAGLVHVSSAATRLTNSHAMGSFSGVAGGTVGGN
Outline: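 MDA-MB-231 lysates were made in 2× SDS sample buffer with vanadate and fluoride. 5-20 μg protein was run on 8–15% SDS-PAGE and blotted to PVDF. Membranes were blocked in 5% BSA, probed for H3K79me2 with total histone H3, and detected by ECL. Mean ± SD (n = 3), representative of three separate experiments.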

A549 = experiment: Cytotoxicity against human A549 cells assessed as reduction in cell viability by SRB assay; format: functional, cell-based
Outline: (§1)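 Cells seeded in 96-well plates and exposed to compounds for the stated times. Zero-day controls were incubated 30 min. Cells were fixed and stained with 0.4% SRB in 1% acetic acid, and bound dye was dissolved in 10 mM Tris (pH 10.0). A515 was read, and IC50 was calculated by non-linear regression.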

SNU-638 = experiment: Cytotoxicity against human SNU-638 cells assessed as reduction in cell viability by SRB assay; format: functional, cell-based; outline: as §1
SK-HEP1 = experiment: Cytotoxicity against human SK-HEP1 cells assessed as reduction in cell viability by SRB assay; format: functional, cell-based; outline: as §1
MDA-MB-231 [2] = experiment: Cytotoxicity against human MDA-MB-231 cells assessed as reduction in cell viability by SRB assay; format: functional, cell-based; outline: as §1
HCT-116 = experiment: Cytotoxicity against human HCT-116 cells assessed as reduction in cell viability by SRB assay; format: functional, cell-based; outline: as §1
[3] = Selectivity ratio of IC50 for human MCF-10A cells to IC50 for human MDA-MB-231 cells; format: toxicity; conditions: MCF-10A cells versus MDA-MB-231 cells, read-out: Ratio IC50
[4] = Selectivity ratio of IC50 for human MCF-10A cells to IC50 for human A549 cells; format: toxicity; conditions: MCF-10A cells versus A549 cells, read-out: Ratio IC50
[5] = molecular target: Histone-lysine N-methyltransferase, H3 lysine-79 specific (Homo sapiens) (UniProt Q8TEK3); experiment: Inhibition of human N-terminal GST-tagged DOT1L (2 to 416 residues) expressed in Escherichia coli at 200 nM using DOT1L substrate measured after 2 hrs in presence of SAM by ELISA
Outline: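 Cell-free DOT1L enzyme activity assay using 500 ng DOT1L per well. Compound was incubated 2 h before read-out. EPZ-5676 (100 nM) was the positive control. Mean ± SD (n = 3), representative of three separate experiments.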

MCF-10A = experiment: Cytotoxicity against human MCF-10A cells assessed as reduction in cell viability by SRB assay; format: cell-based; outline: as §1
[6] = Selectivity ratio of IC50 for human MCF-10A cells to IC50 for human SK-HEP1 cells
Outline: (§2)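 Cytotoxicity by SRB assay: cells seeded in 96-well plates and treated with compounds; fixed, stained with 0.4% SRB in 1% acetic acid, dye dissolved in 10 mM Tris (pH 10.0), absorbance read at 515 nm. IC50 by non-linear regression, means of at least three experiments; ratio of MCF10A IC50 to cancer-line IC50.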

[7] = Selectivity ratio of IC50 for human MCF-10A cells to IC50 for human SNU-638 cells; outline: as §2
[8] = Selectivity ratio of IC50 for human MCF-10A cells to IC50 for human HCT-116 cells; format: toxicity; conditions: MCF-10A cells versus HCT-116 cells, read-out: Ratio IC50
[9] = Toxicity in human MDA-MB-231 cells xenografted BALB/c nu mouse assessed as body weight loss at 5 mg/kg, ip administered thrice per week for 38 days measured once per week during compound dosing; format: organism-based; conditions: in vivo, 912 h, time 38 day
Outline: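 Female BALB/c-nu mice (5–6 wk) given 1 × 10⁷ luciferase-expressing MDA-MB-231 cells in 50:50 DMEM/Matrigel into the fourth fat pad; randomized after 10 days (six per group). Dosed ip in EtOH/Cremophor/saline (5:5:90) three times weekly for 38 days. Tumor L, W, H measured by caliper, volume = LWH/2; body weight weekly; tumors excised and weighed at termination.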

MDA-MB-231 [10] = experiment: Antimigratory activity in human MDA-MB-231 cells assessed as suppression of wound closure at 400 nM after 24 hrs by microscopic analysis; format: functional, cell-based
Outline: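 MDA-MB-231 monolayers at 80–90% confluence scratched with a pipette tip, washed with PBS, then kept 24 h in medium with 1% FBS plus compound at various concentrations. Wounds photographed at 0 and 24 h; area measured by image analysis and expressed as wound healing (%) relative to the 0 h area. Mean ± SD (n = 3), three separate experiments.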

[11] = molecular target: Histone-lysine N-methyltransferase, H3 lysine-79 specific (Homo sapiens) (UniProt Q8TEK3); experiment: Inhibition of DOT1L in human MDA-MB-231 cells assessed as effect on H3K4 methylation at 200 nM by Western blot analysis; format: cell-based
Outline: (§3)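 MDA-MB-231 cell lysates in 2× SDS buffer, protein by BCA; 5–20 μg on 8–15% SDS-PAGE, transferred to PVDF, BSA-blocked and probed with antibodies to H3K4me2, H3K27me2, H3K36me2, H3K79me2 and total histone H3; ECL detection. Mean ± SD (n = 3), three separate experiments.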

[12] = molecular target: Histone-lysine N-methyltransferase, H3 lysine-79 specific (Homo sapiens) (UniProt Q8TEK3); experiment: Inhibition of DOT1L in human MDA-MB-231 cells assessed as effect on histone H3 methylation at 200 nM by Western blot analysis; format: cell-based; outline: as §3
MDA-MB-231 [13] = experiment: Antiinvasive activity in human MDA-MB-231 cells assessed as reduction in cell invasion through matrigel-coated chamber at 400 nM after 24 hrs by diff-quik staining based microscopic analysis; format: functional
Outline: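 MDA-MB-231 cells pretreated with compound (50–400 nM) for 24 h, harvested into serum-free medium and plated at 0.5–1 × 10⁶ cells/chamber on transwell inserts (8 μm pores) coated with type I collagen and 1:20 Matrigel/PBS; 30% FBS medium as chemoattractant below. After 24 h, invaded cells fixed, Diff-Quik stained, counted in 5 random fields at 200×; three separate experiments.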

[14] = molecular target: Histone-lysine N-methyltransferase, H3 lysine-79 specific (Homo sapiens) (UniProt Q8TEK3); experiment: Inhibition of DOT1L in human MDA-MB-231 cells assessed as effect on H3K36 methylation at 200 nM by Western blot analysis; format: cell-based; outline: as §3
[15] = molecular target: Histone-lysine N-methyltransferase, H3 lysine-79 specific (Homo sapiens) (UniProt Q8TEK3); experiment: Inhibition of DOT1L in human MDA-MB-231 cells assessed as effect on H3K27 methylation at 200 nM by Western blot analysis; format: cell-based; outline: as §3

| Structure (SMILES) | H3K79me2 downregulation (active/not active) [1] | IC50 (A549) [nM] | IC50 (SNU-638) [nM] | IC50 (SK-HEP1) [nM] | IC50 (MDA-MB-231 [2]) [nM] | IC50 (HCT-116) [nM] | inhibition [5] | other results |
| --- | --- | --- | --- | --- | --- | --- | --- | --- |
| O=C(NCC[Se][Se]CCNC(=O)/C(Cc1ccc(Cl)cc1)=N/O)/C(Cc1ccc(Cl)cc1)=N/O | Active | 250 | 220 | 330 | 330 | 280 | – | – |
| O=C(NCC[Se][Se]CCNC(=O)/C(Cc1ccc2ccccc2c1)=N/O)/C(Cc1ccc2ccccc2c1)=N/O | inactive | 380 | 270 | 170 | 190 | 120 | – | – |
| O=C(NCC[Se][Se]CCNC(=O)/C(Cc1ccc(O)c(Br)c1)=N/O)/C(Cc1ccc(O)c(Br)c1)=N/O | Active | 30 | 20 | 210 | 160 | 10 | Active | selectivity ratio [3]: > 100; selectivity ratio [4]: > 100; IC50 (MCF-10A): 16100 nM; Ratio IC50 [6]: 77; Ratio IC50 [7]: >100; selectivity ratio [8]: > 100 |
| COc1cc([C@@H]2c3cc4c(cc3[C@@H](O[C@@H]3O[C@@H]5CO[C@@H](C)O[C@H]5[C@H](O)[C@H]3O)[C@H]3COC(=O)[C@H]23)OCO4)cc(OC)c1O [ETOPOSIDE] | – | – | 200 | 400 | 8700 | 1200 | – | – |
| O=C(NCC[Se][Se]CCNC(=O)/C(Cc1ccc(OCc2ccccc2)cc1)=N/O)/C(Cc1ccc(OCc2ccccc2)cc1)=N/O | Active | 140 | 410 | 280 | 140 | 100 | Active | – |
| CC(=O)O[C@H]1C(=O)[C@@]2(C)[C@H]([C@H](OC(=O)c3ccccc3)[C@]3(O)C[C@H](OC(=O)[C@H](O)[C@@H](NC(=O)c4ccccc4)c4ccccc4)C(C)=C1C3(C)C)[C@]1(OC(C)=O)CO[C@@H]1C[C@@H]2O [PACLITAXEL] | – | – | – | – | – | – | – | Activity [9]: Toxic |
| O=C(NCC[Se][Se]CCNC(=O)/C(Cc1ccc(Br)cc1)=N/O)/C(Cc1ccc(Br)cc1)=N/O | Active | 310 | 150 | 310 | 390 | 170 | – | – |
| O=C(NCC[Se][Se]CCNC(=O)/C(Cc1ccc(F)c(F)c1)=N/O)/C(Cc1ccc(F)c(F)c1)=N/O | Active | 330 | 50 | 270 | 420 | 180 | – | – |
| CC(C)(C)c1ccc(C/C(=N\O)C(=O)NCC[Se][Se]CCNC(=O)/C(Cc2ccc(C(C)(C)C)cc2)=N/O)cc1 | Active | 100 | 280 | 190 | 100 | 130 | Active | – |
| O=C(NCC[Se][Se]CCNC(=O)/C(Cc1ccc(O)c(F)c1)=N/O)/C(Cc1ccc(O)c(F)c1)=N/O | Active | 20 | 20 | 130 | 190 | 10 | Active | – |
| O=C(NCC[Se][Se]CCNC(=O)/C(Cc1ccc([N+](=O)[O-])cc1)=N/O)/C(Cc1ccc([N+](=O)[O-])cc1)=N/O | Active | 90 | 60 | 170 | 90 | 90 | Active | – |
| CCOc1ccc(C/C(=N\O)C(=O)NCC[Se][Se]CCNC(=O)/C(Cc2ccc(OCC)cc2)=N/O)cc1 | Active | 50 | 30 | 180 | 200 | 70 | Active | – |
| O=C(NCC[Se][Se]CCNC(=O)/C(Cc1ccc(F)cc1)=N/O)/C(Cc1ccc(F)cc1)=N/O | – | 100 | 70 | 140 | 130 | 110 | – | – |
| O=C(NCCSSCCNC(=O)/C(Cc1ccc(O)c(Br)c1)=N/O)/C(Cc1ccc(O)c(Br)c1)=N/O [PSAMMAPLIN A] | – | 1760 | 560 | 1290 | 1310 | 610 | inactive | Activity (MDA-MB-231 [10]): inactive; inhibition [11]: inactive; inhibition [12]: inactive; Activity (MDA-MB-231 [13]): inactive; inhibition [14]: inactive; inhibition [15]: inactive |
| O=C(NCC[Se][Se]CCNC(=O)/C(Cc1ccc(O)c(Cl)c1)=N/O)/C(Cc1ccc(O)c(Cl)c1)=N/O | Active | 20 | 10 | 110 | 170 | 10 | Active | – |
| O=C(NCC[Se][Se]CCNC(=O)/C(Cc1ccc(Cl)c(Cl)c1)=N/O)/C(Cc1ccc(Cl)c(Cl)c1)=N/O | Active | 280 | 180 | 320 | 250 | 520 | – | – |
